Measured values: PMC9299185 (Pest Management Science, 2021)
Like-named read-outs stand apart in the source and are kept apart here.

What was measured:
[1] = biological target: T1, honey bee CYP9Q2 (Apis mellifera, UniProt A0A7M7R6F2); test: Fluorescence-based BOMFC probe assay with recombinantly expressed CYP9Q2; type: biochemical; conditions: for Hill slope CYP9Q2: fungicides
T1 sequence (A0A7M7R6F2 1-532): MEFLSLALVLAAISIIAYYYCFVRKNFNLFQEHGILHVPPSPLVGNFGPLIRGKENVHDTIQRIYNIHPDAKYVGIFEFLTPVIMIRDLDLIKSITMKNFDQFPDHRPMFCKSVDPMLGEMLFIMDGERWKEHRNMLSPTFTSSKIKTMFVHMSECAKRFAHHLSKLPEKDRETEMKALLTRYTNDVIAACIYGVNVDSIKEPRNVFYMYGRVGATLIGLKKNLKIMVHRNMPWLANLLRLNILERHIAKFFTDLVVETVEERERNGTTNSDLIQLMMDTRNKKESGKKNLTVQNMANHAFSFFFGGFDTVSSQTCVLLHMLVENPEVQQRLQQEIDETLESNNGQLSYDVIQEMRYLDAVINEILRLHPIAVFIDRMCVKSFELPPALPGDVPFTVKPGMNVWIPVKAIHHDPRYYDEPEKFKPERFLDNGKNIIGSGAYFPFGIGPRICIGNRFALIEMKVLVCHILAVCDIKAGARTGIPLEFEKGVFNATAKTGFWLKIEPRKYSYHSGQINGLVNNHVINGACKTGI
T1 sequence (A0A8U1CY41 1-694 partner): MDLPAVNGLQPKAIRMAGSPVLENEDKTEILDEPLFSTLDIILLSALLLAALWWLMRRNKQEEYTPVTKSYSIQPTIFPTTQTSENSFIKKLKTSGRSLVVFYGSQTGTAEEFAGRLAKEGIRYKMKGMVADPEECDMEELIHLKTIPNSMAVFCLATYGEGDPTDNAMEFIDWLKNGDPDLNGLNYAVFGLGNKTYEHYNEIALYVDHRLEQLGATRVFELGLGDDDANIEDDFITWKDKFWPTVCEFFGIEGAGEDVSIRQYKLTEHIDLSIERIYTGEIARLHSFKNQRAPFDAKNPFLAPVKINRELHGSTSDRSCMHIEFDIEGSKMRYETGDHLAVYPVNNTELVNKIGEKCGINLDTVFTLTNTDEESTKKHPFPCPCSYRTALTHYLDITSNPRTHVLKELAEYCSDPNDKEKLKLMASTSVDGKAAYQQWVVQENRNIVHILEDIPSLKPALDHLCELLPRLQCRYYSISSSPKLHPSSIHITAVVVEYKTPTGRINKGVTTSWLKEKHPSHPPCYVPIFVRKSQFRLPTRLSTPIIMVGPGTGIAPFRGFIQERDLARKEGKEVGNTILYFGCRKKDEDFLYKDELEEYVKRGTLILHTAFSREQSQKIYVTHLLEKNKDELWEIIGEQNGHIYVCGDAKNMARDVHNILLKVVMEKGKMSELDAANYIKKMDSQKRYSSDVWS

[2] = biological target: T2, honey bee CYP9Q3 (Apis mellifera, UniProt A0A7M7LMV1); test: Fluorescence-based BOMFC probe assay with recombinantly expressed CYP9Q3; type: biochemical; conditions: for Hill slope CYP9Q3: fungicides
T2 sequence (A0A7M7LMV1 1-517): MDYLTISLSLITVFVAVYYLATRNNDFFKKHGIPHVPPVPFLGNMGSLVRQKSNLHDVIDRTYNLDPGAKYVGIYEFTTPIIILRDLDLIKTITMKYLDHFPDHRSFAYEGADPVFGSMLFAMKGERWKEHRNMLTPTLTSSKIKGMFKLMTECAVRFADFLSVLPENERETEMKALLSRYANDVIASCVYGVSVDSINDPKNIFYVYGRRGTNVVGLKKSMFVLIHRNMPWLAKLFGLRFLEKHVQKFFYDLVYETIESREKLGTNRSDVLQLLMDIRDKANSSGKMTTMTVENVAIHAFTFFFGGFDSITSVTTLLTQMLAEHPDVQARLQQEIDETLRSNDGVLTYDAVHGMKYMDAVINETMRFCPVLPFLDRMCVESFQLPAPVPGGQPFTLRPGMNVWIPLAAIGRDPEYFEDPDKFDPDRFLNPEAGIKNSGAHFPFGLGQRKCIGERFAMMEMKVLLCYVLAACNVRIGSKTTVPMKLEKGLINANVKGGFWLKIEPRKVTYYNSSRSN
T2 sequence (A0A8U1CY41 1-694 partner): T1 sequence (A0A8U1CY41 1-694 partner)

[3] = Honey bee acute contact toxicity and synergism study; type: in vivo, Apis mellifera; conditions: female, Apis mellifera (honey bee), in vivo, topical, honey bee mortality
How it was run: (§1)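 OECD 214 acute contact test, modified for the synergist. Mixed-age workers came from the honey super of three queen-right colonies untreated for at least 6 months. Propiconazole was applied at 10 μg/bee. Controls received acetone or propiconazole alone. Mortality was scored at 48 h. Groups were compared by unpaired t-test (P < 0.01), with SEM shown.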

[4] = system: Apis mellifera worker bees; test: as above; type: in vivo; conditions: for effect of propiconazole pretreatment on acute contact toxicity: 10 μg/bee propiconazole 1 h prior to insecticide application
How it was run: as §1

[5] = system: Apis mellifera worker bees; conditions: honey bee, reported value; cited from earlier work
[6] = system: Drosophila melanogaster Empty × Hsp70 (reference control strain); test: Drosophila diet overlay bioassay, control strain; type: in vivo; conditions: Empty × Hsp70 adults
How it was run: (§2)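 F1 adults came from crossing UAS strains carrying honey bee CYP9Q2 or CYP9Q3, or a control strain lacking the transgene, with a GAL4-Hsp70 driver. Flies were heat-shocked at 37 °C three times for 30 min the day before, then again just before testing. The test compound in acetone was diluted 1:2 in water with 0.1% (w/v) Triton X-100 and spread over artificial diet. Mortality was scored at 48 h. Values came from probit analysis; resistance ratio = transgenic LD50 / control LD50.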

[7] = system: transgenic Drosophila melanogaster CYP9Q2 × Hsp70; test: Drosophila diet overlay bioassay, strain expressing honey bee CYP9Q2; type: in vivo; conditions: for LD50 48 h: CYP9Q2 × Hsp70 adults, diet overlay; for RR (resistance ratio): LD50 of CYP9Q2 × Hsp70 divided by LD50 of Empty × Hsp70; for Slope: probit analysis, CYP9Q2 × Hsp70
How it was run: as §2

[8] = biological target: T3, honey bee CYP6AQ1 (Apis mellifera, UniProt F1DPP0); test: Fluorescence-based BOMFC probe assay with recombinantly expressed CYP6AQ1; type: biochemical; conditions: for inhibition of CYP6AQ1-mediated BOMFC metabolism: 100 μM
T3 sequence (F1DPP0 1-514): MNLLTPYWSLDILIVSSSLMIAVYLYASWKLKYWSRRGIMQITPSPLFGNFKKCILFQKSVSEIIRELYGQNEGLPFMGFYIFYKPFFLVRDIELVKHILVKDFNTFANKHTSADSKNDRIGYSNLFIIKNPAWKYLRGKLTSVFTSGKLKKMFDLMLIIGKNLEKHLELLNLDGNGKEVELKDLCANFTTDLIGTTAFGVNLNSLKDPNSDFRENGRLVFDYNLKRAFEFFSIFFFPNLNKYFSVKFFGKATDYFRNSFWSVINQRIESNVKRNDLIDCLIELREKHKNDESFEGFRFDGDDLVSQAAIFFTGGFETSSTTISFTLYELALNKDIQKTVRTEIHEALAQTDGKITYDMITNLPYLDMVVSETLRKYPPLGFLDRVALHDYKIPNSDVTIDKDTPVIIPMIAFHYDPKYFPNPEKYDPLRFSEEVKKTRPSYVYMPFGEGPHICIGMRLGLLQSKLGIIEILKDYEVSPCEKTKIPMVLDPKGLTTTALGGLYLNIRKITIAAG
T3 sequence (A0A8U1CY41 1-694 partner): T1 sequence (A0A8U1CY41 1-694 partner)

[9] = system: transgenic Drosophila melanogaster CYP9Q3 × Hsp70; test: Drosophila diet overlay bioassay, strain expressing honey bee CYP9Q3; type: in vivo; conditions: for LD50 48 h: CYP9Q3 × Hsp70 adults, diet overlay; for RR (resistance ratio): LD50 of CYP9Q3 × Hsp70 divided by LD50 of Empty × Hsp70; for Slope: probit analysis, CYP9Q3 × Hsp70
How it was run: as §2

[10] = biological target: T2, honey bee CYP9Q3; conditions: BOMFC probe, ref Haas et al. (2021)[33], cited from earlier work
[11] = biological target: T1, honey bee CYP9Q2; conditions: BOMFC probe, ref Haas et al. (2021)[33], cited from earlier work
[12] = IC50 CYP9Q2, fungicides, BOMFC probe
[13] = IC50 CYP9Q3, fungicides, BOMFC probe
[14] = IC50 CYP9Q2, diamides, BOMFC probe 15 μM
[15] = IC50 CYP9Q3, diamides, BOMFC probe 6.5 μM
[16] = highest concentration tested, 100 μM

O=C(Nc1ccccc1-c1ccc(Cl)cc1)c1cccnc1Cl [Boscalid, boscalid]
IC50 [1, 12]: > 10 µM
IC50 [2, 13]: 4.13 µM
Hill slope CYP9Q3 ([2]; BOMFC probe): −1.05

CNC(=O)c1cc(Cl)cc(C)c1NC(=O)c1cc(Br)nn1-c1ncccc1Cl [Chlorantraniliprole]
mortality at 48 h ([3]; 0.2 μg/bee, topical 0.2 μg/bee CPR alone, 48 h): 3.6%
mortality at 48 h ([3]; 2 μg/bee, topical 2 μg/bee CPR alone, 48 h, ± SEM, n = 3): 12%
mortality at 48 h ([3]; topical application of 2 μg/bee and 0.2 μg/bee CPR alone): < 15%
effect of propiconazole pretreatment on acute contact toxicity [4]: significantly increased
LD50 [5]: > 4 μg/bee
IC50 [1, 14]: 93.4 µM
LD50 48 h [6]: 22.2 ppm
LD50 48 h [7]: 96.2 ppm
RR (resistance ratio) [7]: 4.34
Slope [7]: 1.74
IC50 [8]: > 100 µM
inhibition of CYP6AQ1-mediated BOMFC metabolism [8]: not inhibited
LD50 48 h [9]: 155 ppm
RR (resistance ratio) [9]: 6.99
Slope [9]: 2.86
IC50 [2, 15]: 17.4 µM

N#Cc1c(Cl)c(Cl)c(Cl)c(C#N)c1Cl [Chlorothalonil, chlorothalonil]
IC50 [1, 12]: > 10 µM
IC50 [2, 13]: > 10 µM

Cc1cc(C2CC2)nc(Nc2ccccc2)n1 [Cyprodinil]
IC50 [1, 12]: > 10 µM
IC50 [2, 13]: > 10 µM

CC1COC(Cn2cncn2)(c2ccc(Oc3ccc(Cl)cc3)cc2Cl)O1 (centres unmarked) [Difenoconazole, difenoconazole]
IC50 [1, 12]: 0.033 µM
IC50 ([1]; IC50 CYP9Q2, lowest IC50 value): ~0.03 µM
Hill slope CYP9Q2 ([1]; BOMFC probe): −0.81
IC50 [2, 13]: 0.032 µM
IC50 ([2]; IC50 CYP9Q3, lowest IC50 value): ~0.03 µM
Hill slope CYP9Q3 ([2]; BOMFC probe): −1.02

N#CC(CCc1ccc(Cl)cc1)(Cn1cncn1)c1ccccc1 (centres unmarked) [Fenbuconazole, fenbuconazole]
IC50 [1, 12]: 0.041 µM
Hill slope CYP9Q2 ([1]; BOMFC probe): −0.67
IC50 [2, 13]: 0.058 µM
Hill slope CYP9Q3 ([2]; BOMFC probe): −0.86

Cc1cc(C(F)(C(F)(F)F)C(F)(F)F)ccc1NC(=O)c1cccc(I)c1C(=O)NC(C)(C)CS(C)(=O)=O [Flubendiamide, flubendiamide]
mortality at 48 h ([3]; 100 μg/bee, FLB doses of 100 μg/bee, acute contact): < 5%
effect of propiconazole pretreatment on acute contact toxicity [4]: not influenced
IC50 [1, 14]: > 100 µM
interaction with BOMFC metabolism by CYP9Q2 [1, 16]: did not show any obvious interaction
LD50 48 h [6]: 147 ppm
LD50 48 h [7]: 253 ppm
RR (resistance ratio) [7]: 1.73
Slope [7]: 4.62
IC50 [8]: > 100 µM
inhibition of CYP6AQ1-mediated BOMFC metabolism [8]: did not show any obvious interaction
LD50 48 h [9]: 179 ppm
RR (resistance ratio) [9]: 1.23
Slope [9]: 6.97
IC50 [2, 15]: > 100 µM
interaction with BOMFC metabolism by CYP9Q3 [2, 16]: did not show any obvious interaction

CC(C)NC(=O)N1CC(=O)N(c2cc(Cl)cc(Cl)c2)C1=O [Iprodione, iprodione]
IC50 [1, 12]: > 10 µM
IC50 [2, 13]: > 10 µM

CC1(C)CCC(Cc2ccc(Cl)cc2)C1(O)Cn1cncn1 (centres unmarked) [Metconazole, metconazole]
IC50 [1, 12]: 0.033 µM
Hill slope CYP9Q2 ([1]; BOMFC probe): −0.6
IC50 [2, 13]: 0.057 µM
Hill slope CYP9Q3 ([2]; BOMFC probe): −1.03

CCCC1COC(Cn2cncn2)(c2ccc(Cl)cc2Cl)O1 (centres unmarked) [Propiconazole, propiconazole]
effect on control bees ([4]; propiconazole only, 10 μg/bee, test period 48 h): remained unaffected
Hill slope CYP9Q3 [10]: −1.10
IC50 ([10]; read-out: IC50 CYP9Q3): 0.072 µM
Hill slope CYP9Q2 [11]: −0.88
IC50 ([11]; read-out: IC50 CYP9Q2): 0.151 µM

COC(=O)N(OC)c1ccccc1COc1ccn(-c2ccc(Cl)cc2)n1 [Pyraclostrobin, pyraclostrobin]
IC50 [1, 12]: > 10 µM
IC50 [2, 13]: 7.84 µM
Hill slope CYP9Q3 ([2]; BOMFC probe): −0.56
